Source: ChEMBL document CHEMBL3044828, “Synthesis of 1-acyl-3-isopropenylbenzimidazolone derivatives and their activity against Botrytis cinerea” (J Agric Food Chem, 2010)
Values after ≈ are worked out from the molar mass of the structure shown.

System: Botrytis cinerea
Test: Fungicidal activity against Botryotinia fuckeliana assessed as inhibition of spore germination at 25 degC after 6 hr by microscopic analysis
Format: functional, organism-based
Outline: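 B. cinerea strain from a university plant disease institute, grown 2 weeks at 20 °C on PDA; conidia scraped into sterile water, filtered through cheesecloth, suspended in 0.1% Tween 20 and adjusted to 1.0 × 10⁶ spores/mL. Samples taken up in methanol and diluted in sterile water to a concentration series (methanol <1% final); 1% methanol control. 10 μL spore–sample aliquots on glass slides in triplicate, moist chamber, germination scored microscopically.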

First: Cc1cc(C)nc(Nc2ccccc2)n1 [PYRIMETHANIL]
Second: C=C(C)n1c(=O)n(C(=O)c2ccco2)c2ccccc21
The IC50 of the first is 2-fold higher: 209 µg/mL (≈ 1050 µM) for the first, 104 µg/mL (≈ 387 µM) for the second.

Going from C=C(C)n1c(=O)n(C(=O)C(C)C)c2ccccc21 to C=C(C)n1c(=O)n(C(C)=O)c2ccccc21, the IC50 rises from 134 µg/mL (≈ 548 µM) to over 500 µg/mL.

First: C=C(C)n1c(=O)n(C(=O)c2ccncc2)c2ccccc21
Second: C=C(C)n1c(=O)n(C(=O)c2ccccc2)c2ccccc21
The IC50 of the first is 1.9-fold higher: 152 µg/mL (≈ 544 µM) for the first, 81.9 µg/mL (≈ 294 µM) for the second.

First: C=C(C)n1c(=O)n(C(=O)CCC)c2ccccc21
Second: C=C(C)n1c(=O)n(C(=O)CCCC)c2ccccc21
The IC50 of the first is higher: over 500 µg/mL for the first, 254 µg/mL (≈ 984 µM) for the second.

Compared with C=C(C)n1c(=O)n(C(=O)Cc2ccc(OC)cc2)c2ccccc21, C=C(C)n1c(=O)n(C(=O)Cc2ccc(Cl)cc2)c2ccccc21 is 6.8-fold lower in IC50: 118 µg/mL (≈ 366 µM) for the first, 17.3 µg/mL (≈ 52.8 µM) for the second.

First: C=C(C)n1c(=O)n(C(=O)C(CC)CC)c2ccccc21
Second: C=C(C)n1c(=O)n(C(=O)CC)c2ccccc21
The IC50 of the first is lower: 277 µg/mL (≈ 1020 µM) for the first, over 500 µg/mL for the second.

Going from C=C(C)n1c(=O)n(C(=O)COc2ccccc2)c2ccccc21 to C=C(C)n1c(=O)n(C(=O)Cc2ccccc2)c2ccccc21, the IC50 falls from 303 µg/mL (≈ 983 µM) to 168 µg/mL (≈ 576 µM) (1.8-fold).

First: C=C(C)C(=O)n1c(=O)n(C(=C)C)c2ccccc21
Second: C=CC(=O)n1c(=O)n(C(=C)C)c2ccccc21
The IC50 of the first is 2-fold higher: 64 µg/mL (≈ 264 µM) for the first, 32.2 µg/mL (≈ 141 µM) for the second.

First: C=C(C)n1c(=O)n(C(=O)c2ccccc2[N+](=O)[O-])c2ccccc21
Second: C=C(C)n1c(=O)n(C(=O)c2ccccc2Cl)c2ccccc21
The IC50 of the first is 26-fold higher: 442 µg/mL (≈ 1370 µM) for the first, 17.2 µg/mL (≈ 54.9 µM) for the second.

C=C(C)n1c(=O)n(C(=O)c2ccc([N+](=O)[O-])cc2)c2ccccc21 and C=C(C)n1c(=O)n(C(=O)c2ccc(Cl)cc2)c2ccccc21 are within 1.5-fold of each other in IC50: 93.3 µg/mL (≈ 289 µM) for the first, 66.8 µg/mL (≈ 214 µM) for the second.

Going from C=C(C)n1c(=O)n(C(=O)CCCc2c[nH]c3ccccc23)c2ccccc21 to C=C(C)n1c(=O)n(C(=O)CCc2ccccc2)c2ccccc21, the IC50 falls from 302 µg/mL (≈ 839 µM) to 126 µg/mL (≈ 410 µM) (2.4-fold).

Going from C=C(C)n1c(=O)n(C(=O)COc2ccc(Cl)cc2)c2ccccc21 to C=C(C)n1c(=O)n(C(=O)Cc2ccc3ccccc3c2)c2ccccc21, the IC50 rises from 108 µg/mL (≈ 315 µM) to over 500 µg/mL.

Compared with C=C(C)n1c(=O)n(C(=O)CCC(C)C)c2ccccc21, C=C(C)n1c(=O)n(C(=O)CCCCC)c2ccccc21 is 2.6-fold lower in IC50: 335 µg/mL (≈ 1230 µM) for the first, 129 µg/mL (≈ 475 µM) for the second.

Work on C=C(C)n1c(=O)n(C(=O)C(CC)c2ccccc2)c2ccccc21 (configuration not stated) yielded an IC50 of 186 µg/mL (≈ 580 µM).
